Test results taken from publication PMC5589077 (ACS chemical neuroscience, 2015).
Where “and” joins values, the source holds several entries; their conditions need not be identical. Equal values may be shown once.

How the values were obtained:
[1] = target: nAChRs; details: cited from earlier work; for Ki: read-out: Ki for inhibition of [3H]epibatidine binding to nAChRs
[2] = tested on: α4β2*-nAChR; format: cell-based, mouse; details: for max (% nic) dopamine release, res α4β2: 10 μM (+) PHT or 100 μM (−) PHT compared to 10 μM nic response
[3] = target: α6β2*-nAChR in α5KO (Mus musculus, UniProt Q9ERK7+Q9R0W9); format: cell-based; details: for max (% nic) dopamine release, α6β2 in α5KO: 10 μM (+) PHT or 100 μM (−) PHT compared to 10 μM nic response; for EC50: read-out: EC50 dopamine release, α6β2 in α5KO, α5KO mice
[4] = target: NET (Homo sapiens, UniProt P23975); assay: off-target radioligand binding assay; details: 10 μM
Summary of the method: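 Inhibition of specific [125I]RTI-55 binding to the norepinephrine transporter, with test compound at 10 μM. The screen was run by a NIDA drug-discovery program contractor.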

[5] = tested on: ICR mice; assay: blockade of nicotine-induced CPP; format: in vivo, mouse; details: 15 min before nicotine 0.5 mg/kg s.c.
Summary of the method: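 Male ICR mice, 8–10 weeks old, n = 8 per group, in an unbiased three-chamber CPP. Day 1: 5 min habituation, then a 15 min baseline, with the paired side randomised. Days 2–4: two 20 min sessions daily, ≥5 h apart, nicotine 0.5 mg/kg s.c. (saline, free base) versus saline. Test compound or vehicle s.c. 15 min before nicotine. Day 5 retest.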

[6] = 62 receptor/enzyme screen; format: binding; details: 10 μM
Summary of the method: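 Profiling in a 62-target radioligand and enzyme panel. Test compound was run at 100 nM and 10 000 nM, in duplicate. The work was done by a contractor to the NIDA Addiction Treatment Discovery Program.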

[7] = target: T1, α6β2*-nAChR (Mus musculus, UniProt Q9ERK7+Q9R0W9); details: read-out: binding Ki, α6β2; [125I]epibatidine; striatum and olfactory tubercle membranes from α4KO mice
[8] = target: δ opioid receptor (Homo sapiens, UniProt P41143); assay: off-target radioligand binding assay; details: 10 μM
[9] = tested on: mouse; details: cited from earlier work; for activity in tail-flick test given intrathecally: intrathecally 10 μg/mouse
[10] = target: 5HT2C (Homo sapiens, UniProt P28335); assay: off-target radioligand binding assay; details: 10 μM
[11] = tested on: mouse; details: cited from earlier work
[12] = target: 5HT2A (Homo sapiens, UniProt P28223); assay: off-target radioligand binding assay; details: 10 μM
[13] = target: DAD4 (Homo sapiens, UniProt P21917); assay: off-target radioligand binding assay; details: 10 μM
[14] = target: rat α7-nAChR (Rattus norvegicus, UniProt Q05941); format: cell-based; details: for antagonism (% of EC50 ACh remaining) α7: 100 μM compound, ACh 300 μM; for IC50: read-out: antagonism, IC50 α7, vs EC50 ACh 300 μM
[15] = target: rat α3β4-nAChR (Rattus norvegicus, UniProt P04757+P12392); format: cell-based; details: for antagonism (% of EC50 ACh remaining) α3β4: 100 μM compound, ACh 200 μM; for IC50: read-out: antagonism, IC50 α3β4, vs EC50 ACh 200 μM
[16] = target: rat α4β2-nAChR (Rattus norvegicus, UniProt P09483+P12390); format: cell-based; details: for antagonism (% of EC50 ACh remaining) α4β2: 100 μM compound, ACh 70 μM; for IC50: read-out: antagonism, IC50 α4β2, vs EC50 ACh 70 μM
[17] = tested on: mouse; details: cited from earlier work; remark: listed apart in the source
[18] = tested on: mouse; details: cited from earlier work; remark: listed apart in the source
[19] = target: DAD1 (Homo sapiens, UniProt P21728); assay: off-target radioligand binding assay; details: 10 μM
[20] = target: μ opioid receptor (Homo sapiens, UniProt P35372); assay: off-target radioligand binding assay; details: 10 μM
[21] = target: DAD3 (Homo sapiens, UniProt P35462); assay: off-target radioligand binding assay; details: 10 μM
[22] = target: DAD2 (Homo sapiens, UniProt P14416); assay: off-target radioligand binding assay; details: 10 μM
[23] = target: κ opioid receptor (Homo sapiens, UniProt P41145); assay: off-target radioligand binding assay; details: 10 μM
[24] = target: α4β2*-nAChR in α5KO (Mus musculus, UniProt O70174+Q9ERK7); format: cell-based; details: for max (% nic) dopamine release, α4β2 in α5KO*: 10 μM (+) PHT or 100 μM (−) PHT compared to 10 μM nic response; for EC50: read-out: EC50 dopamine release, α4β2 in α5KO*, α5KO mice
[25] = target: SERT (Homo sapiens, UniProt P31645); assay: off-target radioligand binding assay; details: 10 μM
[26] = target: DAT (Homo sapiens, UniProt Q01959); assay: off-target radioligand binding assay; details: 10 μM
[27] = tested on: α4β2-nAChR; details: cited from earlier work
[28] = tested on: ICR mice; assay: conditioned place preference; format: in vivo, mouse
Summary of the method: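 Test compound given s.c. 15 min before conditioning, in an unbiased three-chamber CPP. Male ICR mice, 8–10 weeks old, n = 8 per group. Baseline day 1: 5 min habituation, 15 min test. Then 3 days of twice-daily 20 min sessions, ≥5 h apart; test on day 5. Score: drug-paired-side time after minus before conditioning; mean ± SEM, p < 0.05 versus vehicle.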

[29] = target: 5HT1A (Homo sapiens, UniProt P08908); assay: off-target radioligand binding assay; details: 10 μM
[30] = target: T1, α6β2*-nAChR; format: cell-based; details: for max (% nic) dopamine release, sens α6β2: 10 μM (+) PHT or 100 μM (−) PHT compared to 10 μM nic response
[31] = tested on: α4α6β2-nAChRs; details: cited from earlier work
[32] = tested on: α6β2*- and α4β2*-nAChRs; details: via activation of α6β2*- and α4β2*-nAChRs; cited from earlier work
[33] = percentage of the Emax for acetylcholine

α4β2*-nAChR, sequence (Q9ERK7 26-501): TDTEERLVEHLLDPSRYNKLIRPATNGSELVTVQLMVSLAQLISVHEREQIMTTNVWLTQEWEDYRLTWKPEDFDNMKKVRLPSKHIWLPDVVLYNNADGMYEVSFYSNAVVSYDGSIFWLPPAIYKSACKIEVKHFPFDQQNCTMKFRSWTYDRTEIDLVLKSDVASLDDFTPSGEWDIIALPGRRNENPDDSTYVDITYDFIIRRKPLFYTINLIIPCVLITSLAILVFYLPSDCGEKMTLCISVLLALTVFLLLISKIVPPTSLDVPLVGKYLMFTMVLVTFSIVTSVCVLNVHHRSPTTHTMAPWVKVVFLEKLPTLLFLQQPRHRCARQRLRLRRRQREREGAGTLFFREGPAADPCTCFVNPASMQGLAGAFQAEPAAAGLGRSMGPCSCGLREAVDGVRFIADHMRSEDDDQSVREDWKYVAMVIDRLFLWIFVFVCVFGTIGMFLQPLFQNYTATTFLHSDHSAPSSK
α4β2*-nAChR, sequence (O70174 31-629, further chain): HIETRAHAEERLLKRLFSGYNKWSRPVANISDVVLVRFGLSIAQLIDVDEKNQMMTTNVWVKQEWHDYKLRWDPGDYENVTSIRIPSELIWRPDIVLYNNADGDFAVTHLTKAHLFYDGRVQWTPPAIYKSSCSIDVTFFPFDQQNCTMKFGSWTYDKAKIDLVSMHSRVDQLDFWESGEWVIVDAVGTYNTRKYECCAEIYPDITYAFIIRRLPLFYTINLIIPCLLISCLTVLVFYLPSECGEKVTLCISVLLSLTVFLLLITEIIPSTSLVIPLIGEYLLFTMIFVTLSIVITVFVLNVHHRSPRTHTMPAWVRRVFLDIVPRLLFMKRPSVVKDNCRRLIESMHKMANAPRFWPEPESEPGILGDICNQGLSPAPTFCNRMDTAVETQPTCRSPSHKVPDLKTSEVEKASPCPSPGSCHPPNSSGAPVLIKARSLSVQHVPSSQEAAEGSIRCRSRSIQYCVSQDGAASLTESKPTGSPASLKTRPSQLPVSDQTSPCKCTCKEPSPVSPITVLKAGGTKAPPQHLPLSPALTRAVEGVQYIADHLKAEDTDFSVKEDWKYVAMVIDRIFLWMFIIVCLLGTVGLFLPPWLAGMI
T1 sequence (Q9ERK7 26-501): as the sequence (Q9ERK7 26-501) above
T1 sequence (Q9R0W9 26-494): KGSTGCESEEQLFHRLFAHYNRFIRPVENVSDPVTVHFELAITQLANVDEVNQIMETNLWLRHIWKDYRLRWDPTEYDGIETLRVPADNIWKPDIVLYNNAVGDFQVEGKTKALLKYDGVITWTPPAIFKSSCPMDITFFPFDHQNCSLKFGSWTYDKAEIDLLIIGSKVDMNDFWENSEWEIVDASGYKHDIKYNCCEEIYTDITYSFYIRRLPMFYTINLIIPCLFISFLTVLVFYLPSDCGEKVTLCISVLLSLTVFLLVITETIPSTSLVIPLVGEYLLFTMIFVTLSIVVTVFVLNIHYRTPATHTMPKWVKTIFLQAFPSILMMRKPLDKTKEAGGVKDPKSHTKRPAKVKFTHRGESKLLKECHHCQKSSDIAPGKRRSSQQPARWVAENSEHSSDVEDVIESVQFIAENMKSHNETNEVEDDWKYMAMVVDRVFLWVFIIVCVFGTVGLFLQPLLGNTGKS
rat α3β4-nAChR, sequence (P12392 21-495): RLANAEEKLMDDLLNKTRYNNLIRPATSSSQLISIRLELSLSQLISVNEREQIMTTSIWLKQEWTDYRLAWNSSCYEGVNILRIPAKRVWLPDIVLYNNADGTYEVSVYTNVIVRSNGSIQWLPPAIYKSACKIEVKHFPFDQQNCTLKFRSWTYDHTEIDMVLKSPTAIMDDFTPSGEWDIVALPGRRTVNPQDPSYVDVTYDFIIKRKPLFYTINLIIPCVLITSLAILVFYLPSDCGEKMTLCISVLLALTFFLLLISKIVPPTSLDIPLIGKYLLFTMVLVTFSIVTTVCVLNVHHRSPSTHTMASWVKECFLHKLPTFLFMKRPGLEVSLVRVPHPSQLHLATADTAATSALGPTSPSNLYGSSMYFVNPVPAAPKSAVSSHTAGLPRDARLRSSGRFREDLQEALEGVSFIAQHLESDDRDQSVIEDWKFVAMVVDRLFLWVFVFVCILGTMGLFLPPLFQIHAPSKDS
rat α3β4-nAChR, sequence (P04757 26-499): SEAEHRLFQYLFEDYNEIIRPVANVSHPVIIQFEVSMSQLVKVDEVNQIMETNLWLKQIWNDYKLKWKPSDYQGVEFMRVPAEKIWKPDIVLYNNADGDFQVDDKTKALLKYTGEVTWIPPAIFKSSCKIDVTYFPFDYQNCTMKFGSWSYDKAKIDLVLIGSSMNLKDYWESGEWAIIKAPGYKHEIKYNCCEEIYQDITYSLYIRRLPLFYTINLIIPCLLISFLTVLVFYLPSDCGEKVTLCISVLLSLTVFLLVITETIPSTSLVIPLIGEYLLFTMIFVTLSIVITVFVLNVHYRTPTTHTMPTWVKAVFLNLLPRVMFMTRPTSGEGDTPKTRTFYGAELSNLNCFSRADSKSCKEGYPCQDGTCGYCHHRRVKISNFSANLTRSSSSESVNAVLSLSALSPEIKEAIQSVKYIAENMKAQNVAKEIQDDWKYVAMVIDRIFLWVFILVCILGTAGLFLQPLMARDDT
rat α7-nAChR, sequence (Q05941 23-502): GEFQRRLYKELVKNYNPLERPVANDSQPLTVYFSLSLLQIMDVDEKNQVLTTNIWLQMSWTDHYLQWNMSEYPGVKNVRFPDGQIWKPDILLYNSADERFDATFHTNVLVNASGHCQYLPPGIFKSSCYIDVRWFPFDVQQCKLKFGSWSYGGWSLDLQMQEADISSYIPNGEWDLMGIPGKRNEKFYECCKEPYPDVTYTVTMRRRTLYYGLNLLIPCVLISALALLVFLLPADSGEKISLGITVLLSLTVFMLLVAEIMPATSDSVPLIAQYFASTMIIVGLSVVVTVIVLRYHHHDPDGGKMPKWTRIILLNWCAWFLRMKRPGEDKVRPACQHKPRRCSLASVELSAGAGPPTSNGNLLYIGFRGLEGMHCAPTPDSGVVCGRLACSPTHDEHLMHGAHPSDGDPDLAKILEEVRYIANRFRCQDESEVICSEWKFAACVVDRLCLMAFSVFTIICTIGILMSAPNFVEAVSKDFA
rat α4β2-nAChR, sequence (P12390 25-500): as the sequence (Q9ERK7 26-501) above, with T350A, M371V, Q379R, A383T, L387P, M391V, I449V, S468P counted along it
rat α4β2-nAChR, sequence (P09483 31-630): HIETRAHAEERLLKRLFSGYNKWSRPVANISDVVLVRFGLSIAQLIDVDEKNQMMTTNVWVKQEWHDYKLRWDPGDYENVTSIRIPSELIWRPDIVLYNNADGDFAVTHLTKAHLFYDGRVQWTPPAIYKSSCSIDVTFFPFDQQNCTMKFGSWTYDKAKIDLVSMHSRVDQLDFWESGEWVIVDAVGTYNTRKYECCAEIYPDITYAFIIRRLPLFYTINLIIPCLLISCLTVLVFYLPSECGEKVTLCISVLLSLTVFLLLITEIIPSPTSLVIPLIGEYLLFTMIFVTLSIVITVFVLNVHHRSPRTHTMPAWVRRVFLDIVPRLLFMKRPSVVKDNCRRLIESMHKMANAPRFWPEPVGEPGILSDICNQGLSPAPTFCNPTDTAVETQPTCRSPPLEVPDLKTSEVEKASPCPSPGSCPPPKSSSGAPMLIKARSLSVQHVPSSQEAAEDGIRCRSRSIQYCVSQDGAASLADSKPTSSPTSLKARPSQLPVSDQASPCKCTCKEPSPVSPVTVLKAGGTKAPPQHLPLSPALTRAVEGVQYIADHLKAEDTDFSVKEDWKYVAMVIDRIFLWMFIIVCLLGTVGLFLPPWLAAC
α4β2*-nAChR in α5KO, sequence (O70174 31-629): as the sequence (O70174 31-629, further chain) above
α4β2*-nAChR in α5KO, sequence (Q9ERK7 26-501): as the sequence (Q9ERK7 26-501) above
α6β2*-nAChR in α5KO, sequence (Q9R0W9 26-494): as the sequence (Q9R0W9 26-494) above
α6β2*-nAChR in α5KO, sequence (Q9ERK7 26-501): as the sequence (Q9ERK7 26-501) above
DAD1, sequence (P21728 whole entry): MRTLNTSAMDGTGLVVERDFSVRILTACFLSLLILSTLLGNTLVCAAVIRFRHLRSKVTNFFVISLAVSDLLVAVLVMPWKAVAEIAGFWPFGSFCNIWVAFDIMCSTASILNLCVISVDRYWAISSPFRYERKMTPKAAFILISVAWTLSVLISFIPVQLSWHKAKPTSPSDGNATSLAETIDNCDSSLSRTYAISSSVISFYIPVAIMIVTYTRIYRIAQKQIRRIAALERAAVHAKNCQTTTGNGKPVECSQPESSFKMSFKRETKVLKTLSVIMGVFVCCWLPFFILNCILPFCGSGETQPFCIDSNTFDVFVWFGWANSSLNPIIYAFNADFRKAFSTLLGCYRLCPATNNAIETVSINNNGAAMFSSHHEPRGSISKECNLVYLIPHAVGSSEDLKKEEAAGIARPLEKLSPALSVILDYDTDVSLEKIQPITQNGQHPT
DAT, sequence (Q01959 whole entry, species assumed): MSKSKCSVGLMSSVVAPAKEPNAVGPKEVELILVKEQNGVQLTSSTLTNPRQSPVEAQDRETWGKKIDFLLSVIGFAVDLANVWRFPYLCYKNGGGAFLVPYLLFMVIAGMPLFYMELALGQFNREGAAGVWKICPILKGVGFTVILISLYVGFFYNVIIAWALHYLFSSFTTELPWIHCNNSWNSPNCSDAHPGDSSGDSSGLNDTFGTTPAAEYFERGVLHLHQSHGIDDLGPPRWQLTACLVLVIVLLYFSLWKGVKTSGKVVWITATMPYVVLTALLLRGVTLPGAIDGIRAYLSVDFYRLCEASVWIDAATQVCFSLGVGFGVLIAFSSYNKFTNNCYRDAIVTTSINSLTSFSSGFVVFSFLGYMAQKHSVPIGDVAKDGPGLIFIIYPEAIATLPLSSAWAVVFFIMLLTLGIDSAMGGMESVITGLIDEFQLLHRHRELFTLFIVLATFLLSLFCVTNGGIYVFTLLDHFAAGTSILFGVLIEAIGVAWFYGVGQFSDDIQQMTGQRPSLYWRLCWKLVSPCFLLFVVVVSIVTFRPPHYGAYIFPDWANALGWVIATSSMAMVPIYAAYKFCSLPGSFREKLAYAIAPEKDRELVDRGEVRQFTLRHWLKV

Pyrido[3,4]homotropane [PHT]
Ki [1]: 6.2 nM

Pyrido[3,4]homotropane [(−)-PHT]
max (% nic) dopamine release, res α4β2 [2]: 17% | max (% nic) dopamine release, α6β2 in α5KO [3]: 96% | EC50 [3]: 2000 nM | activity in radioligand binding assay, NET [4]: inactive | blockade of nicotine-induced CPP ([5]; pretreatment 0.05 mg/kg): completely preventing nicotine preference | activity at off site targets in 62 receptor/enzyme screen (NovaScreen) [6]: inactive | Ki [7]: 629 nM | activity in radioligand binding assay, δ opioid receptor [8]: inactive | Ki [1]: 346 nM | activity in tail-flick test given intrathecally [9]: inactive | AD50, antagonism of nicotine-induced antinociception in the tail-flick test ([9]; mouse): 0.07 µg/kg | antinociceptive (agonist) activity in tail-flick test ([9]; mouse): inactive | activity in radioligand binding assay, 5HT2C [10]: inactive | activity in locomotor-activity test [11]: inactive | activity in radioligand binding assay, 5HT2A [12]: inactive | activity in radioligand binding assay, DAD4 [13]: inactive | antagonism (% of EC50 ACh remaining) α7 [14]: 84± 10% | IC50 [14]: 353 ± 34 µM | antagonist selectivity for α3β4- relative to α4β2-nAChR [15]: 3 fold | antagonist selectivity for α3β4- relative to α7-nAChR [15]: 11 fold | antagonism (% of EC50 ACh remaining) α3β4 [15]: 32 ± 3% | IC50 [15]: 33 ± 6 µM | antagonism (% of EC50 ACh remaining) α4β2 [16]: 41 ± 4% | IC50 [16]: 99 ± 13 µM | AD50, antagonism of antinociceptive effects of nicotine in the hot-plate test [17]: 0.8 µg/kg | antinociceptive (agonist) activity in hot-plate test [17]: inactive | activity in hypothermia test [18]: inactive | activity in radioligand binding assay, DAD1 [19]: inactive | activity in radioligand binding assay, μ opioid receptor [20]: inactive | activity in radioligand binding assay, DAD3 [21]: inactive | activity in radioligand binding assay, DAD2 [22]: inactive | activity in radioligand binding assay, κ opioid receptor [23]: inactive | max (% nic) dopamine release, α4β2 in α5KO* [24]: 10% | EC50 [24]: 700 nM | activity in radioligand binding assay, SERT [25]: inactive | activity in radioligand binding assay, DAT [26]: inactive | activation of currents at α4β2-nAChR [27]: did not activate currents | induction of significant preference in the CPP test ([28]; all doses tested, s.c.): ineffective | activity in radioligand binding assay, 5HT1A [29]: inactive | max (% nic) dopamine release, sens α6β2 [30]: 109%

Pyrido[3,4]homotropane [(+)-PHT]
max (% nic) dopamine release, res α4β2 [2]: 33% | potency relative to (−)-PHT at the α4β2*-nAChR (DA release EC50) ([2]; wild type mice): 10 fold | max (% nic) dopamine release, α6β2 in α5KO [3]: 125% | EC50 [3]: 200 nM | inhibition of specific [125I]RTI-55 binding to the NET [4]: 61% | preference scores in comparison to nicotine alone ([5]; pretreatment 1 mg/kg): significantly reduced | activity at off site targets in 62 receptor/enzyme screen (NovaScreen) [6]: inactive | Ki [7]: 28 nM | activity in radioligand binding assay, δ opioid receptor [8]: inactive | affinity relative to (−)-PHT for inhibition of [3H]epibatidine binding [1]: 266 times | Ki [1]: 1.29 nM | activity in tail-flick test given intrathecally [9]: no antinociceptive activity | antinociceptive (agonist) activity in tail-flick test ([9]; mouse): no antinociceptive activity | activity in radioligand binding assay, 5HT2C [10]: inactive | activity in locomotor-activity test [11]: weak activity | activity in radioligand binding assay, 5HT2A [12]: inactive | activity in radioligand binding assay, DAD4 [13]: inactive | antagonism (% of EC50 ACh remaining) α7 [14]: 87± 1% | IC50 [14]: 720 ± 290 µM | antagonism (% of EC50 ACh remaining) α3β4 [15]: 93 ± 3% | agonist activity α3β4 Emax (% ACh) [15, 33]: 8.4 % ACh and 8.4 ± 0.5 % ACh | EC50 ([15]; read-out: agonist activity α3β4 EC50, concentration–response curve): 50 ± 6 µM | IC50 [15]: 242 ± 13 µM | agonist potency at α4β2-nAChR compared to α3β4-nAChR (EC50 comparison) [16]: 12 fold | antagonist selectivity for α4β2- relative to α3β4-nAChR (IC50 comparison) [16]: 15 fold | antagonist selectivity for α4β2- relative to α7-nAChR (IC50 comparison) [16]: 45 fold | antagonism (% of EC50 ACh remaining) α4β2 [16]: 17 ± 3% | agonist activity α4β2 Emax (% ACh) [16, 33]: 4.6 % ACh and 4.6 ± 0.4 % ACh | EC50 ([16]; read-out: agonist activity α4β2 EC50, concentration–response curve): 4 ± 1 µM | IC50 [16]: 16 ± 3 µM | antinociceptive (agonist) activity in hot-plate test [17]: no antinociceptive activity | activity in hypothermia test [18]: weak activity | activity in radioligand binding assay, DAD1 [19]: inactive | activity in radioligand binding assay, μ opioid receptor [20]: inactive | activity in radioligand binding assay, DAD3 [21]: inactive | activity in radioligand binding assay, DAD2 [22]: inactive | activity in radioligand binding assay, κ opioid receptor [23]: inactive | max (% nic) dopamine release, α4β2 in α5KO* [24]: 13% | EC50 [24]: 2000 nM | activity in radioligand binding assay, SERT [25]: inactive | activity in radioligand binding assay, DAT [26]: inactive | EC50 ([27]; read-out: EC50 at α4β2-nAChR): 5.5 µM | intrinsic activity at α4β2-nAChR ([27]; versus full agonist acetylcholine (1 mM)): 17% | CPP scores ([28]; 3 mg/kg s.c., 15 min before conditioning): significantly increased | activity in radioligand binding assay, 5HT1A [29]: inactive | max (% nic) dopamine release, sens α6β2 [30]: 94% | potency relative to (−)-PHT at the α6β2*-nAChR (DA release EC50) ([30]; wild type mice): 30 fold

CN1CCC[C@H]1c1cccnc1 [Nicotine, nicotine]
partial agonist activity at α4α6β2-nAChRs [31]: 70%

Cc1ncccc1OC[C@@H]1CCCN1 [ABT-089, 2-Methyl-3-[(2S)-pyrrolidin-2-yl]methoxypyridine]
effect on in vitro striatal DA release [32]: increases in vitro striatal DA release
